From PubChem BioAssay
NPY-Y1 antag: NPY-Y1 (human) receptor antagonism; inhibition, % at 3.6 µM; hit rate 1% among 200,000; HEK293-CNG Y1 cells, membrane potential fluorescence; NPY at EC95, then isoproterenol;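 active means inhibition above the campaign mean inhibition of all tested compounds plus 3 SD, cut at about 20% in these data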;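 further: 0% = DMSO wells given NPY plus isoproterenol and 100% = isoproterenol alone without NPY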
Target sequence (P25929 whole entry, looked up): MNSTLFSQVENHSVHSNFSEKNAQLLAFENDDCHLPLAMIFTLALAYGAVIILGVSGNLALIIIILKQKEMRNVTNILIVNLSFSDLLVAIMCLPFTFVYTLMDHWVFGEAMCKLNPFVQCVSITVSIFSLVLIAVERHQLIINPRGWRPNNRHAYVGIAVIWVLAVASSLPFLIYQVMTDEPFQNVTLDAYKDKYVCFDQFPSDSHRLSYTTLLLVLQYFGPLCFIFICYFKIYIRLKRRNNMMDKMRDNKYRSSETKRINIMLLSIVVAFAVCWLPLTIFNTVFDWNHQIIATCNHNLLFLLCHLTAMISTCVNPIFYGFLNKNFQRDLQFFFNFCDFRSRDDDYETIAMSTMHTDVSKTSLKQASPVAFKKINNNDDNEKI
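Material: HEK293 cells with Y1 receptor plus CNG channel; times: compound incubation 1 h at room temperature, readout 45 min post-stimulation; signal: fluorescence, membrane potential probe; read-out basis: fluorescence ratio normalized to % inhibition between controls; benchmarks: full-block control isoproterenol-only wells, zero-block control NPY plus isoproterenol wells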
NPY Y2 blocker: blocks the human neuropeptide Y Y2 receptor; NPY-Y2 expressing cells, antagonist mode; hit rate 0.99% among 140,000; inhibition, % at 2.7 µM; P49146; in the data active means inhibition above about 17%;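 further: 0% = vehicle with agonist challenge and 100% = reference antagonist with challenge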
EP2 antag: blocks the human prostaglandin E2 receptor EP2; hit rate 0.52% among 260,000; inhibition, % at 25 µM; AID 1422; C6 glioma cells expressing human EP2, cAMP TR-FRET; cells stimulated with saturating PGE2;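 active means percent inhibition above 40 after rounding to a whole number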;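 further: rat C6 glioma host cells with rolipram phosphodiesterase inhibitor present; the protocol text gives 20 µM as final concentration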
NPY-Y2 PAM-ag: potentiators or agonists of human neuropeptide Y receptor Y2; P49146; cells expressing NPY-Y2, potentiator/agonist read-out; activation, % at 3.6 µM; hit rate 0.45% among 220,000; AID 1359; in the data active means activation above about 27%;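 further: cells stimulated with NPY near EC25 plus isoproterenol at EC100; 0% = vehicle plus submaximal agonist and 100% = vehicle plus saturating agonist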
EP2 mod: modulates human prostaglandin E2 receptor EP2 signaling | AID 940 | EP2-expressing cells, cAMP HTRF FRET, PGE2 co-stimulation | induction, % at 25 µM | hit rate 0.83% among 260,000;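 active means compounds whose cAMP rise, as percent of the full-agonist control response, exceeds 60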;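 further: rat C6 glioma line stably carrying human EP2 under a CMV promoter; the protocol text gives 20 µM as final concentration; 100% = response of wells given 1 µM PGE2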
NPY-Y1 PAM-ag: potentiates or activates human NPY-Y1 receptor | P25929 | NPY-Y1 expressing cells, potentiator/agonist activation | activation, % at 3.6 µM | hit rate 0.37% among 220,000; in the data active means activation above about 33%, passing the limit was not always enough;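 further: cells stimulated with NPY at EC10 then isoproterenol at EC100; 0% = low agonist plus stimulus and 100% = saturating agonist plus stimulus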
EP2 confirm: human EP2 receptor cAMP induction, negative in counter-screens; shares compounds with EP2 mod; C6 glioma EP2 cells, cAMP HTRF induction; plus low (about EC15) PGE2 agonist; calls only at 20 µM (by protocol); hit rate 47% among 1,300;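 active means cAMP induction above 50% in the main assay while under 30% in all four parallel counter assays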;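 further: rat C6 glioma cells stably expressing human EP2 receptor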
* = called active by the depositor; i = inactive; . = no result given; + = active, no number. The list is not random: actives were taken first. Their share in the collection is about 2.8%.

SMILES	NPY-Y1 antag	NPY Y2 blocker	EP2 antag	NPY-Y2 PAM-ag	EP2 mod	NPY-Y1 PAM-ag	EP2 confirm
CCOC(=O)CSc1nc(Cc2ccccc2)nc2ccccc12	7.6	.	10.1	-22.7	70.4*	-16.9	+
O=C(COC(=O)CCc1c[nH]c2ccccc12)Nc1ccc([N+](=O)[O-])cc1	4.5	6.5	2.2	-10.7	-78.2	-23.2	.
Cc1nc2c3cc(F)ccc3n(Cc3ccccc3)c2s1	12.5	14.1	1.7	-4.6	71.8*	-24.2	+
CC(=O)N(c1cccc(Br)c1)C1C=CS(=O)(=O)C1 (configuration not stated)	0.5	1.7	13.8	-2.1	69.5*	10.5	i
COC(=O)c1cc(-c2ccc3c(c2)OCO3)nc2ccccc12	2.1	3.9	16.2	-7.8	68.0*	1.1	i
O=C(O)c1cc2c(s1)-c1ccccc1OC2	12.4	13.8	11.6	3.5	85.6*	-20.1	i
S=c1[nH]nc(C2CCCCC2)n1Cc1ccccc1	0.7	.	9.8	5.1	57.7	18.9	i
Cc1ccc(-c2nc3c(c(=O)[nH]c(=O)n3Cc3ccccc3)n2C)s1	.	.	1.6	-3.6	-3.4	-14.6	.
CCc1cccc(C)c1NC(=O)CSc1nc(C)cc(=O)[nH]1	.	.	15.6	.	-21.7	.	.
C/C(=N\NC(=S)NCCc1ccccc1)c1ccc(Cl)cc1	5.1	16.4	3.2	-26.8	17.6	-38.7	.
S=c1[nH]nc(C23CC4CC(CC(C4)C2)C3)n1Cc1ccco1	-2.7	0.0	23.1	8.5	72.8*	7.9	+
Cc1cccc(OC(=O)c2sc(Cl)nc2C)c1	7.6	2.2	13.3	8.2	67.7*	-8.1	i
OC(CN1CCC(O)(c2ccc(C(F)(F)F)cc2)CC1)c1ccc(F)cc1 (configuration not stated)	.	.	5.9	.	-44.4	.	.
COc1ccccc1N1CCN(C(c2nnnn2Cc2ccc(F)cc2)C(C)C)CC1 (configuration not stated)	.	.	6.3	.	-14.3	.	.
Cc1sc2ncnc(N(C)Cc3cccs3)c2c1C	-1.2	13.7	14.0	-8.6	52.0	15.6	+
CC1=NN(c2nnc(C)c(=O)[nH]2)C(=O)C1	.	.	11.3	.	9.8	.	.
CCN(CC)c1ccc(N=Nc2nn(C)c(C)c2[N+](=O)[O-])cc1	-3.2	-2.4	5.2	13.8	3.2	4.8	.
COC(=O)C[C@@H]1C2(C)C(=O)[C@@H](CC3=C4C=C(OC)O[C@@H](c5ccoc5)[C@]4(C)CCC32)[C@H](O)C1(C)C (some centres not stated)	.	.	9.3	.	1.9	.	.
COc1cc(C)c(C(=O)Oc2cc(C)c(C(=O)O)c(O)c2C)c(OC)c1C	0.5	.	7.8	-24.0	54.6	-11.6	i
Cc1nnc(SCc2ccccc2)nc1-c1ccccc1	.	.	17.3	.	.	.	.
CCOC(=O)c1oc2ccccc2c1NC(=O)c1ccccc1OC	4.8	5.2	10.5	-27.9	78.9*	-68.6	+
Cc1ccc(Cn2cnc3sc(C(N)=O)c(C)c3c2=O)cc1	.	.	8.2	.	-26.5	.	.
Cc1cccc(N=N/C(=C\O)C(=O)c2ccc(Br)cc2)c1	-7.2	.	5.6	12.1	96.8*	17.1	+
O=S(=O)(c1cccc(C(F)(F)F)c1)N1CCC(c2nc3ccccc3s2)CC1	.	.	13.4	.	-33.0	.	.
COc1ccccc1N1CCN(C(=O)CSc2nc3c(C)cccc3cc2C#N)CC1	.	.	17.9	.	-41.7	.	.
SMILES	NPY-Y1 antag	NPY Y2 blocker	EP2 antag	NPY-Y2 PAM-ag	EP2 mod	NPY-Y1 PAM-ag	EP2 confirm
Cc1cc(C)c2[nH]c(=O)c(CN(CCc3ccccc3)Cc3nnnn3C3CCCC3)cc2c1	.	.	5.0	.	46.3	.	.
Cc1cccc(CCNS(=O)(=O)c2ccc(S(=O)(=O)N3CCCCC3)cc2)c1	3.4	-0.2	2.9	3.3	20.9	6.7	.
CCn1ncc(Br)c1C(=O)Nc1sc2c(c1C(N)=O)CCC2	-2.9	0.5	11.4	-15.5	-15.8	-23.2	.
N#Cc1c(-c2c(Cl)cccc2Cl)noc1/C=C/Nc1ccc(C(=O)O)cc1	1.2	.	5.5	-5.4	68.5*	-6.6	+
COc1cc(C(c2nnnn2C(C)(C)C)N2CCN(c3ccccc3F)CC2)cc(OC)c1OC (configuration not stated)	.	.	6.5	.	3.4	.	.
Cc1ccc(C(=O)c2cnc3ccccc3c2-c2ccccc2)cc1	5.5	5.8	4.3	2.1	92.1*	-14.3	+
COc1ccccc1C(=O)NC(=S)Nc1cc(C(=O)O)ccc1C	-0.1	.	11.9	-10.7	71.6*	-8.8	+
CCN1CCN(C(=O)CN(c2ccc(Oc3ccccc3)cc2)S(C)(=O)=O)CC1	.	.	8.8	.	-26.3	.	.
COc1ccc(N2C(=O)c3ccccc3NC2c2ccc(OC)c(COc3ccccn3)c2)cc1 (configuration not stated)	8.3	4.1	10.8	0.8	19.7	-20.8	.
Cc1cc(NC(=O)c2cnn3c(C(F)F)cc(-c4ccccc4)nc23)no1	1.6	1.2	3.8	10.9	-11.5	-22.1	.
Cc1cc2cc3c(cc2nc1SCC(=O)OC(C)C)OCO3	3.0	1.9	.	-15.4	68.5*	-1.9	+
CCc1ccc(NC(=O)N(Cc2ccco2)C(C)c2cccs2)cc1 (configuration not stated)	7.3	6.8	7.8	6.6	-2.6	-3.2	.
COc1ccc(CSC2=C(C#N)C(=O)NC3(CCCCC3)S2)cc1	.	.	37.4	.	53.7	.	i
Cc1ccc(-c2cc3ccccc3nc2N2CCOCC2)cc1	7.1	.	6.0	-1.6	73.3*	-9.2	i
FC(F)Sc1ccc(N=C2NN=C(c3ccc4c(c3)OCCO4)CS2)cc1	1.6	-1.2	8.7	2.9	-12.8	2.6	.
CCc1nc(SCC(=O)Nc2nc3c(s2)CCCC3)c2ccccc2n1	12.1	8.6	11.5	-16.6	86.6*	-20.8	i
COCCCNC(=O)C1CCN(S(=O)(=O)c2ccccc2)CC1	.	.	8.9	.	3.4	.	.
C=CCOc1ccccc1CNc1cccc(F)c1	2.9	-0.2	9.6	-9.8	71.5*	-14.5	i
COc1c(O)cc2oc3cc(O)c(CC=C(C)C)c(O)c3c(=O)c2c1CC=C(C)C	.	.	16.3	.	51.1	.	i
COC(=O)c1c(NC(NC(=O)C(C)C)C(Cl)(Cl)Cl)sc2c1CCCC2 (configuration not stated)	6.2	1.4	4.1	1.6	55.7	-14.9	i
COc1ccc(C(=O)/C(=C/O)N=Nc2ccc(F)cc2)cc1	-4.7	.	4.1	18.1	69.0*	5.1	+
Cc1ccc(-c2csc(Nc3ccc(C(=O)O)cc3)[n+]2Cc2ccccc2)cc1	-4.4	.	3.7	12.0	76.5*	8.1	+
CNC(=O)NC(=O)CSc1nc(-c2cccs2)c(C#N)c(=O)[nH]1	2.1	.	16.0	-0.1	79.3*	3.6	i
COCCn1c(SC(C(=O)Nc2cc(C)ccc2OC)c2ccccc2)nnc1-c1ccc(Cl)cc1 (configuration not stated)	1.8	3.2	7.6	7.7	55.1	11.4	i
